Test results reported in ChEMBL document CHEMBL4400543, “Identification and Characterization of AES-135, a Hydroxamic Acid-Based HDAC Inhibitor That Prolongs Survival in an Orthotopic Mouse Model of Pancreatic Cancer” (J Med Chem, 2019).
Calls of active or inactive are those of the source.

Assays:
[1] = Cytotoxicity against mouse KPC monolayer cells assessed as reduction in tumor spheroid intensity after 72 hrs by Alamar Blue assay; assay type: functional, cell-based
Procedure, shortened: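 Monolayer proliferation of STR-authenticated, mycoplasma-checked patient-derived PDAC lines and mouse KPC cells. Plated at 2000 cells/well, treated 72 h, read by alamarBlue. At least triplicate, n = 3–5.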

[2] = Lipophilicity, log D of the compound at pH 7.4 by LC-ESI MS analysis; assay type: physicochemical; conditions: buffer
Procedure, shortened: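 Partitioning measured in a 1-octanol/phosphate-buffered saline system at pH 7.4.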

[3] = target: Signal transducer and activator of transcription 3 (Homo sapiens) (UniProt P40763); test: Inhibition of STAT3 phosphorylation at S727 residue in human BTSC 100EF cells at 1 to 10 uM after 24 hrs by Western blot method; assay type: cell-based
Chain of Signal transducer and activator of transcription 3 (Homo sapiens) (P40763 whole entry): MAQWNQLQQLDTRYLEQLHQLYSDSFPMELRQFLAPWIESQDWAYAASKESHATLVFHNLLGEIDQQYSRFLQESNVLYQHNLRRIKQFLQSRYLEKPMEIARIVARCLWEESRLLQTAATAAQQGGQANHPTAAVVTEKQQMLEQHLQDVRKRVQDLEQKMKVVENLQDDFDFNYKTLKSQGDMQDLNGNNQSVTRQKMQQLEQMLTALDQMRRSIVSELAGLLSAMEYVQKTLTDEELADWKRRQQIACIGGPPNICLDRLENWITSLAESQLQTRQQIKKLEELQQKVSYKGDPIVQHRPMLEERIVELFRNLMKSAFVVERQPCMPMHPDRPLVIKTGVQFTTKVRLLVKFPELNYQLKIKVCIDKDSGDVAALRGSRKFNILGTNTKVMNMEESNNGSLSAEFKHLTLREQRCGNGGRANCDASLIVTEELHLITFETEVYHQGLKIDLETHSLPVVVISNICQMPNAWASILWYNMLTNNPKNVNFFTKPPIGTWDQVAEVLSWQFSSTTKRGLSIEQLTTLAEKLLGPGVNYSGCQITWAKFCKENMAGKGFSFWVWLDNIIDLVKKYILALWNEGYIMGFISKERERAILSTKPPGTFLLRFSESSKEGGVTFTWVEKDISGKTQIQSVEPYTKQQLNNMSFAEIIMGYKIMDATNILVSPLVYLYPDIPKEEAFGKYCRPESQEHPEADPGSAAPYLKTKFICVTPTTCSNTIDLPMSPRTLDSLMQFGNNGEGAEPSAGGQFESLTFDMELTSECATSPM
Procedure, shortened: (§1)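 BTSCs dissociated to single cells and treated with drug or DMSO. Lysed in RIPA buffer with protease inhibitors. 20 μg lysate run on SDS-PAGE and transferred to nitrocellulose. Blocked in 5% milk, primary antibody overnight at 4 °C, then HRP secondary for 1 h.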

Histone deacetylase 8 = target: T1, Histone deacetylase 8 (Homo sapiens, UniProt Q9BY41); test: Inhibition of recombinant human HDAC8 expressed in SF9 baculoviral system using FAM-labeled acetylated peptide as substrate by EMSA
T1 sequence (Q9BY41 whole entry): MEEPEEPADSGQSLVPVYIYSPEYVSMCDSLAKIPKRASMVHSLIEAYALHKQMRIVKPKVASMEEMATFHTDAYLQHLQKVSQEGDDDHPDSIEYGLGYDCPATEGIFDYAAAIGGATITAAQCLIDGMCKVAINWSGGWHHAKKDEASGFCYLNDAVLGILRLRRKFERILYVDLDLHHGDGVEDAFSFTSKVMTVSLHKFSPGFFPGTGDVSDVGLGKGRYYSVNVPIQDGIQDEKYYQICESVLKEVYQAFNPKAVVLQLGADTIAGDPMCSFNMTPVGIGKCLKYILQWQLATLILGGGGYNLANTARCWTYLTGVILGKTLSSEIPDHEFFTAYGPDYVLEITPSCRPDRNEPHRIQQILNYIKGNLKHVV
Procedure, shortened: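 Full-length recombinant human enzyme from an Sf9 baculovirus system, in 100 mM HEPES pH 7.5 with 25 mM KCl, 0.1% BSA, 0.01% Triton X-100 and 1% DMSO. Final enzyme was 0.5 nM for HDAC3, 60 nM for HDAC6 and 5.0 nM for HDAC8. FAM-acetylated peptide was 1 μM. The read-out was product/(substrate+product) by microfluidic mobility shift, with inhibition set against DMSO and no-enzyme controls (quadruplicate). Compounds were tested at 12 threefold-spaced concentrations, and IC50 came from a four-parameter sigmoid fit.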

[4] = Stability of the compound in DMSO at 10 mM after 25 hrs in presence of reduced L-glutathione by HPLC analysis; assay type: physicochemical; conditions: 10000 µM
Procedure, shortened: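 A 10 mM DMSO stock was mixed with 100-fold excess reduced glutathione in HEPES buffer, pH 7.4. Samples were analysed by reversed-phase HPLC at regular intervals, with UV at 254 nm. Decay of the parent compound was followed as loss of its peak area.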

[5] = target: Histone deacetylase 4 (Homo sapiens) (UniProt P56524); test: Inhibition of recombinant human HDAC4 expressed in SF9 baculoviral system at 10 uM using FAM-labeled acetylated peptide as substrate by EMSA relative to control
Chain of Histone deacetylase 4 (Homo sapiens) (P56524 whole entry): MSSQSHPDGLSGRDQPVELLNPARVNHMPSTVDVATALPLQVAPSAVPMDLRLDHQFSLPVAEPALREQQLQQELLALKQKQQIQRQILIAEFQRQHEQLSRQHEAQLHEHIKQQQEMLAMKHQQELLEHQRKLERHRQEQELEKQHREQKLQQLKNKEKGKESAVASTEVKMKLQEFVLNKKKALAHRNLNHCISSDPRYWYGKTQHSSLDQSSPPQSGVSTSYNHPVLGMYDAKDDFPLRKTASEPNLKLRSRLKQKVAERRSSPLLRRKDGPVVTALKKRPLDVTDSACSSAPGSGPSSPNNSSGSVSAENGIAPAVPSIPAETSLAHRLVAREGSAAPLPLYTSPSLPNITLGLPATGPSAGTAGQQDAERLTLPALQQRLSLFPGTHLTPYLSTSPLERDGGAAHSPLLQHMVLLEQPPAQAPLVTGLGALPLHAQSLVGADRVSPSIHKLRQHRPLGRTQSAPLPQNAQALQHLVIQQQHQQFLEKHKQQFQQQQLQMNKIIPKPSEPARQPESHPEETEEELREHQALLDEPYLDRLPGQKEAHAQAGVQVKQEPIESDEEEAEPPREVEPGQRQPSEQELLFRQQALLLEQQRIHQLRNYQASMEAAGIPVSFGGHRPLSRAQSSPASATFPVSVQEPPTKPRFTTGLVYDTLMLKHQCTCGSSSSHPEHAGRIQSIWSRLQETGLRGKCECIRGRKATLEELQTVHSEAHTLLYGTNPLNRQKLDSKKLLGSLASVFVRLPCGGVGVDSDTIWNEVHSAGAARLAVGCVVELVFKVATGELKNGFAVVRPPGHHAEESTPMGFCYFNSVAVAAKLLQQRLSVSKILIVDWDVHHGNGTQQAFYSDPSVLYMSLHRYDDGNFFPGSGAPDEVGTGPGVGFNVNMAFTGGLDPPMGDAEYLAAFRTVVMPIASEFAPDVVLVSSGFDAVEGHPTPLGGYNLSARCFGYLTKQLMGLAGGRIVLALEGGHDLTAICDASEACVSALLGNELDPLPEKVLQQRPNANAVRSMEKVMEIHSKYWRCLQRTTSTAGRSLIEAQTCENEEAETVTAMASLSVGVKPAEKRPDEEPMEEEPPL

[6] = target: Signal transducer and activator of transcription 3 (Homo sapiens) (UniProt P40763); test: Inhibition of STAT3 phosphorylation at Y705 residue in human MDA-MB-231 cells up to 30 uM after 5 hrs by Western blot method; assay type: cell-based
Procedure, shortened: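 Run on 4–15% SDS-PAGE and transferred to PVDF. Primary antibodies 1:1000 overnight at 4 °C, HRP or fluorescent secondary 1:5000, ECL detection, β-actin loading control.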

Pa03C = test: Cytotoxicity against human Pa03C cells assessed as reduction in tumor spheroid intensity after 72 hrs in presence of human CAF19 cells by Alamar Blue assay; assay type: functional, cell-based
Procedure, shortened: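 3D spheroids of patient-derived PDAC cells (tomato red) alone or with CAF19 cells, plus CAF cultures. Imaging read-outs: area is the μ2 of objects above a tomato red intensity threshold; intensity is summed red or green pixel fluorescence after background removal. n = 3–5.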

[7] = Drug uptake in NSG mouse serum at 10 mg/kg, ip administered daily for 5 days by HPLC-MS/MS analysis; assay type: ADME, organism-based; conditions: read-out: Drug uptake
Procedure, shortened: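 NSG mice dosed IP once daily for 5 days at 10 or 40 mg/kg, n = 6. Blood collected 5 h after the final injection for serum drug concentration, reported ± SD.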

[8] = Half life in ICR/CD1 mouse hepatocytes at 1 uM up to 120 mins by LC-MS/MS analysis; assay type: ADME, cell-based, Hepatocyte; conditions: 2 h
[9] = Bioavailability in NSG mouse at 20 mg/kg, ip administered as single dose by HPLC-MS/MS analysis; assay type: ADME, organism-based; conditions: in vivo
[10] = Apparent permeability across basolateral to apical side in human Caco2 cells at 5 uM by LC-MS/MS analysis; assay type: ADME, cell-based; conditions: caco-2, 5 µM
Procedure, shortened: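 Caco-2 monolayer permeability run in duplicate. Monolayer integrity checked by TEER and Lucifer Yellow fluorescence (ex 485/em 530 nm). Papp measured apical-to-basolateral and basolateral-to-apical by LC-ESI-MS/MS with internal standards. Digoxin, prazosin and propranolol as controls.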

[11] = target: Signal transducer and activator of transcription 3 (Homo sapiens) (UniProt P40763); test: Inhibition of STAT3 phosphorylation at S727 residue in human BTSC 147EF cells at 2 uM after 3 to 24 hrs by Western blot method; assay type: cell-based; procedure, shortened: as §1
MOLM-13 = test: Cytotoxicity against human MOLM13 cells at 50 uM after 72 hrs by CellTiter-Blue assay; assay type: functional, cell-based
Procedure, shortened: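 Cells in 10% FBS medium, 10 000 cells/well, treated 24 h after plating. Twofold dilution series from a 50.0 μM top dose to 0.097656 μM, in triplicate, 0.5% DMSO vehicle. 72 h at 37 °C, 5% CO2. CellTiter-Blue for 1–4 h, fluorescence 560/590 nm. IC50 by nonlinear regression.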

Question: For `CC(C)(C)c1ccc(CN(C(=O)CN(Cc2c(F)c(F)c(F)c(F)c2F)S(=O)(=O)c2ccc(F)cc2)c2ccc(C(=O)NO)cc2)cc1`, which IC50 [1] is on record?
Answer: The IC50 was 1300 nM.

Question: And the logD [2]?
Answer: The logD was 4.15.

Question: What about the inhibition [3] of the same compound?
Answer: The inhibition was “inactive”.

Question: What about the IC50 (Histone deacetylase 8) of the same compound?
Answer: The IC50 was greater than 1000 nM.

Question: And the Stability [4]?
Answer: The Stability was “Stable”.

Question: What about the inhibition [5] of the same compound?
Answer: The inhibition was 15%.

Question: And the inhibition [6]?
Answer: Its inhibition is “inactive”.

Question: What about the IC50 (Pa03C) of the same compound?
Answer: The IC50 was 1560 nM.

Question: And the concentration at 120 h [7]?
Answer: Its concentration at 120 h is 470 nM.

Question: What about the t1/2 [8] of the same compound?
Answer: The t1/2 was 38.5 min.

Question: What about the bioavailability [9] of the same compound?
Answer: The bioavailability was 100%.

Question: What about the Papp [10] of the same compound?
Answer: The Papp was 1.02 ×10⁻⁶ cm/s.

Question: And the inhibition [11]?
Answer: Its inhibition is “inactive”.

Question: What about the Activity (MOLM-13) of the same compound?
Answer: Its Activity is “Active”.
